# Bioassay records from PubChem.
# An excerpt weighted towards active compounds, which were near 3.8% of everything screened.
# KCNK9 inh – human KCNK9 channel inhibition. Q9NPC2. HEK293 KCNK9, FluxOR thallium flux fluorescence; stronger effect = lower value. B-score at 10 µM. actives 1.2% (n = 310,000). AID 488922;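 active means ratio B-score over 3 SD below the library mean, with starting fluorescence within 5 SD of its mean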;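 further: negative B-score means less thallium flux so channel inhibition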
# KCNQ1 block – blocks the human KCNQ1 potassium channel | AID 2642 | P51787 | actives 1.3% (n = 310,000) | CHO-K1 KCNQ1, FluxOR thallium flux fluorescence; stronger effect = higher value | B-score at 10 µM;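 active means compounds whose thallium flux B-score, printed positive for inhibition, exceeds three library SD while starting fluorescence stays within three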;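 further: channel opened by potassium depolarization with thallium stimulus after 20 min compound exposure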
# KCNQ1 act – human KCNQ1 channel potentiation or activation. CHO-K1 KCNQ1, thallium flux FluxOR fluorescence; stronger effect = higher value. B-score at 10 µM. actives 0.35% (n = 310,000). AID 2648;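 active means fluorescence ratio B-score, a plate-corrected score, at least three library SD, with initial intensity B-score within 5 SD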
#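 Material: CHO-K1 cells stably expressing KCNQ1. Medium: assay buffer for compound exposure, DMSO matched across wells. Reagent: K+/Tl+ depolarizing stimulus. Compound dosing: single-concentration screen. Times: 37 °C overnight plating, 90-min dark dye load, 20-min compound pretreatment. Technique: FluxOR Tl+ flux fluorescence.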
# KCNK3 inh – human KCNK3 channel inhibition, primary screen. CHO-KCNK3 thallium flux, FluxOR fluorescence; stronger effect = lower value. B-score at 10 µM. actives 0.84% (n = 340,000). AID 602410. O14649;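 active means B-score under library mean minus 4 SD, starting fluorescence ratio at most library mean plus 5 SD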;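 further: more negative B-score means stronger inhibition of thallium flux through KCNK3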
# hERG protect – hERG (human) protection from proarrhythmic block; activation (rescue from dofetilide block), less the hit threshold, % at 10 µM; CHO-hERG, FluxOR thallium flux, dofetilide IC70 present; actives 0.51% (n = 310,000); AID 1511; Q12809;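 active means activation above the mean of controls blocked by dofetilide plus 5 SD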;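 further: thallium influx through hERG after potassium depolarization seen as dye fluorescence rise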
# Kir21 block – inhibitors of mouse Kir2.1 inward-rectifier potassium channel. B-score at 10 µM. AID 1672. P35561. HEK293-Kir2.1, FluxOR thallium flux fluorescence; stronger effect = lower value. actives 0.85% (n = 310,000);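 active means fluorescence ratio B-score at or below minus 3 SD of library scores, with starting-brightness B-score within 2 SD, cut at about -4.2 in these data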;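 further: channel flux triggered by added potassium and thallium sulfate stimulus; B-score of peak minus minimum fluorescence over baseline after thallium stimulus; more negative B-score means stronger Kir2.1 block with less thallium influx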
# KCNQ1 inh valid – confirmation of human KCNQ1 potassium channel inhibitors; inhibition, % at 10 µM; AID 588353; actives 93% (n = 1,600); KCNQ1 cell line, FluxOR thallium flux fluorescence; shares compounds with KCNQ1 block;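 active means primary screen active, with duplicate mean exceeding buffer control mean plus 3 SD of buffer wells, cut at about 28% in these data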;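 further: 0% = buffer control ratio and 100% = XE991 inhibitor control ratio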
# CHO Tl flux – counter-screen for KCNQ1 inhibitors: effect in parental CHO cells; parental CHO-K1, FluxOR thallium flux fluorescence ratio; stronger effect = lower value; zero means no signal rise above baseline; actives 21% (n = 1,600); AID 588366; shares compounds with KCNQ1 block; fluorescence ratio (Tl flux) at 10 µM;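 active means mean of duplicate thallium-flux fluorescence ratios in parental host cells more than 5 SD below the buffer control mean, cut at about 0.38 in these data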;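 further: ratio is peak minus minimum fluorescence divided by baseline fluorescence; actives read low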
# KCNQ1 APC inh – blocks human KCNQ1 current in automated patch clamp; shares compounds with KCNQ1 block; KCNQ1-CHO cells; calls only at 10 µM; actives 20% (n = 490);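 active means KCNQ1 current drop exceeding 3 SD of negative control wells, seen in both duplicate runs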;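 further: steady state current during a 2 s step from -80 to +40 mV; negative values mean current inhibition and positive values mean potentiation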
# KCNQ2 inh – rat KCNQ2 inhibition in KCNQ1 inhibitor specificity screen | KCNQ2 cells, FluxOR thallium flux fluorescence | shares compounds with KCNQ1 block | actives 71% (n = 1,600) | inhibition, % at 10 µM;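 active means mean percent inhibition of the KCNQ2 thallium signal more than 5 SD above the buffer-only control wells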;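 further: KCNQ2 expressed in CHO cells; 0% = buffer control wells and 100% = XE-991 inhibitor control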
# KCNQ1-KCNE1 inh – selectivity of KCNQ1 inhibitors: inhibition of human KCNQ1/KCNE1 channel | actives 77% (n = 1,600) | shares compounds with KCNQ1 block | KCNQ1/KCNE1 cells, FluxOR thallium flux fluorescence | inhibition, % at 10 µM;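 active means mean percent inhibition of duplicate wells above the buffer-only control mean plus 3 SD of those controls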;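 further: 0% = buffer only wells and 100% = XE-991 inhibitor control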
# Target sequence (P51787 whole entry, looked up): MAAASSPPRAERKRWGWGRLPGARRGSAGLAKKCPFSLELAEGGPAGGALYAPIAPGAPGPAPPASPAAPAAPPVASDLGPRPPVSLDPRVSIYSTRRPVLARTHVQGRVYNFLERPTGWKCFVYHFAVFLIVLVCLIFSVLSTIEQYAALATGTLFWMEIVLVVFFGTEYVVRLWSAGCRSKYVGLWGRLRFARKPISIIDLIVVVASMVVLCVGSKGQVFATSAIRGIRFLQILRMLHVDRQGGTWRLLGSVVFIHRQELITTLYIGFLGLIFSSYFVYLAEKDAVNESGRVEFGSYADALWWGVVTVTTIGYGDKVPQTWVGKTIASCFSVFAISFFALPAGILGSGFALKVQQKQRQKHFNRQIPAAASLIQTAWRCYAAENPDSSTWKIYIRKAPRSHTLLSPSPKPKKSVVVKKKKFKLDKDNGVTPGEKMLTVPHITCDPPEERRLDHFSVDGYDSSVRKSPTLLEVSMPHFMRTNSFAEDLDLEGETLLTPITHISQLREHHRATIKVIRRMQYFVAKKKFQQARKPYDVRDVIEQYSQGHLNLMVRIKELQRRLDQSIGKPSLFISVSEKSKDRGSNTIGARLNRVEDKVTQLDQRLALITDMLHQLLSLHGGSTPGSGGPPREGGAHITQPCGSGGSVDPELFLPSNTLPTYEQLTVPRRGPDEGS
# Active calls of the source: *; i = inactive; · = no result shown; + = active, no number.
SMILES,KCNK9 inh,KCNQ1 block,KCNQ1 act,KCNK3 inh,hERG protect,Kir21 block,KCNQ1 inh valid,CHO Tl flux,KCNQ2 inh,KCNQ1-KCNE1 inh,others
CC(C)(C)c1ccc(C(=O)Cn2cnnc2C#N)cc1,i,6*,i,i,-8.6,0.26,79.0*,0.469,i,35.5%*,
COc1ccc(CC(=O)Nc2ccccc2N2CCOCC2)cc1OC,i,i,i,i,-8.0,-1.3,·,·,·,·,
CC(C)c1ccc(NC(=O)NC(C)c2ccc3c(c2)OCO3)cc1 (stereo unspecified),i,i,i,i,-6.8,0.06,·,·,·,·,
O=S(=O)(c1ccccc1)c1nc(Nc2cccc(O)c2)sc1Cl,i,7*,i,i,-33.9,-5.47*,94.5*,0.383,78.3%*,44.0%*,KCNQ1 APC inh=i
CCC(C(=O)O)n1nnc(-c2ccc(-c3ccc(OC)cc3)cc2)n1 (stereo unspecified),i,i,i,i,-3.9,-2.54,·,·,·,·,
Cc1cccc(NC(=S)NC(=O)Cc2ccccc2)c1C,i,i,i,i,-4.3,-0.23,·,·,·,·,
COc1ccc(NC(=S)N/N=C/c2cccn2Cc2ccc(F)cc2Cl)cc1,i,i,i,i,-4.5,0.93,·,·,·,·,
COc1cccc(CN(C)CCCn2ccc(NC(=O)OCc3ccccc3)nc2=O)c1,·,·,·,i,·,·,·,·,·,·,
O=S(=O)(NCCSCc1ccc(Cl)cc1Cl)c1ccc2c(c1)OCCO2,i,7*,i,-9.1*,-1.4,1.71,129.0*,0.43,96.0%*,144.5%*,KCNQ1 APC inh=i
CC(C)(C)c1ccc(NC(=O)COc2ccc(-n3ccnc3)cc2)cc1,i,7*,i,i,-16.7,-0.22,130.0*,0.47,74.3%*,40.5%*,
O=C1C(Cl)=C(N2CCCCCC2)C(=O)N1c1ccc(Br)cc1,i,6*,i,i,-8.9,1.61,85.0*,0.4,101.3%*,100.5%*,
CC1CCC(=C(C#N)C(=O)Nc2cccc(Cl)c2)CC1 (stereo unspecified),i,15*,i,i,-7.0,-0.83,96.0*,0.424,93.7%*,81.5%*,KCNQ1 APC inh=+
CCN(CC(=O)NCc1cccs1)C(=O)c1cccc(S(=O)(=O)N2CCc3ccccc32)c1,i,i,i,i,-1.8,-0.03,·,·,·,·,
CC(C)CC(NS(=O)(=O)OCC(Cl)(Cl)Cl)c1ccccc1 (stereo unspecified),i,12*,i,i,-19.1,0.29,55.5*,0.442,65.3%*,i,
O=C(Nc1cccc(Cl)c1)Nc1nccs1,i,7*,i,i,-5.9,1.72,69.5*,0.539,i,41.5%*,
CCOC(=O)c1ccccc1NC(=O)c1cccc([N+](=O)[O-])c1,i,i,i,i,-3.5,1.43,·,·,·,·,
CS(=O)(=O)c1ncc(Cl)c(C(=O)Nc2ccc(OC(F)F)cc2)n1,i,6*,i,i,-21.4,-5.34*,74.0*,0.342*,i,118.0%*,
CC(C)c1nc(SCC(=O)N2c3ccccc3CC2C)c2ccccc2n1 (stereo unspecified),i,9*,i,i,-12.4,0.67,74.5*,0.377*,95.7%*,71.5%*,
O=C(CSc1ccc2ccccc2c1)Nc1ccncc1,i,7*,i,i,-9.9,-0.68,90.5*,0.537,75.3%*,i,KCNQ1 APC inh=i
Fc1ccc(NC(=S)Nc2cccnc2)cc1Cl,i,8*,i,i,-12.8,0.55,66.5*,0.469,i,34.5%*,
Cc1sc(NC(=O)CSc2ncn(-c3ccccc3)n2)nc1-c1ccccc1,i,6*,i,i,-2.4,-1.2,31.5*,0.48,76.7%*,i,
CN(C(=O)COC(=O)/C=C/c1ccc2ccccc2n1)c1c(N)n(Cc2ccccc2)c(=O)[nH]c1=O,·,·,·,i,·,·,·,·,·,·,
Cc1ccc(NS(=O)(=O)c2cc(C(=O)N3CCN(C)CC3)ccc2C)cc1C,i,i,i,i,-7.5,1.12,·,·,·,·,
COc1ccc(NC(=O)CCc2nc(-c3ccc(C)cc3)no2)c(OC)c1,i,i,i,i,-5.4,0.46,·,·,·,·,
CC(C)C1COC(c2cccc3ccccc23)=N1 (stereo unspecified),i,i,i,i,-5.6,-0.65,·,·,·,·,
SMILES,KCNK9 inh,KCNQ1 block,KCNQ1 act,KCNK3 inh,hERG protect,Kir21 block,KCNQ1 inh valid,CHO Tl flux,KCNQ2 inh,KCNQ1-KCNE1 inh,others
Cc1ccc(C(c2cc(Br)ccc2O)N2CCSCC2)cc1 (stereo unspecified),i,7*,i,i,-7.4,-1.19,122.0*,0.418,106.7%*,136.0%*,
CCOc1cc(S(=O)(=O)NCc2ccncc2)ccc1Cl,i,8*,i,i,-11.9,-0.72,73.5*,0.5,i,36.5%*,
CCOC(=O)CC1Sc2ccccc2NC1=S (stereo unspecified),i,i,i,i,-11.3,2.1,·,·,·,·,
Cc1ccc(-c2csc(=Nc3cccnc3)n2CCCn2ccnc2)cc1C,i,12*,i,i,-17.4,-4.53*,42.5*,0.446,79.7%*,i,
COc1cccc(C(=O)Nc2ccc(Cl)c(C(F)(F)F)c2)c1,i,9*,i,i,-14.7,-0.06,136.0*,0.373*,130.0%*,78.0%*,
COc1ccc2oc(/C=C/N(C)C)c(C(=O)c3ccc(Cl)cc3)c2c1,i,6*,i,i,-15.1,-1.04,114.0*,0.351*,139.0%*,145.0%*,
COCC1CCN(C(=O)c2cc(COc3ccc(F)cc3F)on2)C1 (stereo unspecified),i,i,i,i,0.7,0.45,·,·,·,·,
Cc1cc(N2C(=O)CCC2=O)n(-c2ccccc2)n1,i,i,i,i,-4.1,-0.87,·,·,·,·,
